Measurements as given in ChEMBL document CHEMBL1153083, “Antiprotozoal, anticancer and antimicrobial activities of dihydroartemisinin acetal dimers and monomers” (Bioorg Med Chem, 2009).
The source made the active and inactive calls. No cut-off for these calls is given here.

Experiments:
Plasmodium falciparum [1] = assay: Antiplasmodial activity against Plasmodium falciparum D6 infected in RBCs by parasitic LDH release assay; format: functional, organism-based
Procedure, shortened: (§1)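 Infected erythrocytes at 2% parasitemia and 2% hematocrit, in RPMI 1640 with 10% human serum and amikacin 60 μg/mL, were exposed to serial dilutions under N2/O2/CO2 (90:5:5) at 37°C for 72 h. LDH was read with Malstat reagent (30 min), then NBT/PES in the dark (60 min), stopped with 5% acetic acid, at 650 nm. IC50 came from percent growth dose-response curves.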

Staphylococcus aureus [2] = assay: Antibacterial activity against methicillin-resistant Staphylococcus aureus ATCC 43300 by modified CLSI/NCCLS method; format: functional, organism-based
Cryptococcus neoformans = assay: Antifungal activity against Cryptococcus neoformans ATCC 90113 by modified CLSI/NCCLS method; format: functional, organism-based
[3] = Toxicity against pig LLC-PK11 cells after 48 hrs by neutral red assay; format: cell-based, Sus scrofa; details: for TC50: llc-pk11, 48 h; for CC50 at 48 h: LLC-PK11 cells, read-out: TC50
Procedure, shortened: (§2)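 Cells seeded at 25,000 per well and incubated 24 h, then exposed to samples for 48 h. Viable cells were counted by neutral red, with DMSO as vehicle control. IC50 or TC50 values were derived from logarithmic plots of growth inhibition versus concentration.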

Candida albicans = assay: Antifungal activity against Candida albicans ATCC 90028 by modified CLSI/NCCLS method; format: functional, organism-based
Pseudomonas aeruginosa = assay: Antibacterial activity against Pseudomonas aeruginosa ATCC 27853 by modified CLSI/NCCLS method; format: functional, organism-based
[4] = tested on: Mycobacterium intracellulare; assay: Antibacterial activity against Mycobacterium intracellular ATCC 23068 by Franzblau method; format: functional, organism-based
BT-549 = assay: Cytotoxicity against human BT549 cells after 48 hrs by neutral red assay; format: functional, cell-based; procedure, shortened: as §2
Escherichia coli = assay: Antibacterial activity against Escherichia coli ATCC 35218 by modified CLSI/NCCLS method; format: functional, organism-based
Aspergillus fumigatus = assay: Antifungal activity against Aspergillus fumigatus ATCC 90906 by modified CLSI/NCCLS method; format: functional, organism-based
Vero = assay: (§3) Toxicity against african green monkey Vero cells after 48 hrs by neutral red assay; format: cell-based; details: chlorocebus sabaeus, vero, 48 h; procedure, shortened: as §2
SK-MEL = assay: Cytotoxicity against human SK-MEL cells after 48 hrs by neutral red assay; format: functional, cell-based; procedure, shortened: as §2
Plasmodium falciparum [5] = assay: Antiplasmodial activity against Plasmodium falciparum W2 infected in RBCs by parasitic LDH release assay; format: functional, organism-based; procedure, shortened: as §1
KB = assay: Cytotoxicity against human KB cells after 48 hrs by neutral red assay; format: functional, cell-based; procedure, shortened: as §2
SK-OV-3 = assay: Cytotoxicity against human SKOV3 cells after 48 hrs by neutral red assay; format: functional, cell-based; details: sk-ov-3; procedure, shortened: as §2
[6] = Selectivity index, ratio of TC50 for african green monkey (Cercopithecus aethiops) Vero cells to IC50 for Plasmodium falciparum W2; format: toxicity, cell-based
[7] = Toxicity against african green monkey Vero cells; format: cell-based; details: chlorocebus sabaeus; procedure, shortened: as §2
[8] = Selectivity index, ratio of TC50 for african green monkey (Cercopithecus aethiops) Vero cells to IC50 for Plasmodium falciparum D6; format: toxicity, cell-based
Leishmania donovani = assay: Antileishmanial activity against Leishmania donovani promastigotes after 48 hrs by alamar blue assay; format: functional, organism-based; details: for IC50: read-out: IC50
Pichia kudriavzevii = assay: Antifungal activity against Candida krusei ATCC 6258 by modified CLSI/NCCLS method; format: functional, organism-based
Staphylococcus aureus [9] = assay: Antibacterial activity against Staphylococcus aureus ATCC 29213 by modified CLSI/NCCLS method; format: functional, organism-based
[10] = as §3; format: cell-based; details: chlorocebus sabaeus, Vero cells; read-out: TC50; procedure, shortened: as §2
Nakaseomyces glabratus = assay: Antifungal activity against Candida glabrata ATCC 90030 by modified CLSI/NCCLS method; format: functional, organism-based
[11] = Mycobacterium intracellulare, ATCC 23068, read-out: IC50
[12] = Homo sapiens, BT-549, 48 h, read-out: IC50
[13] = Homo sapiens, SK-MEL, 48 h, read-out: IC50
[14] = Homo sapiens, KB, 48 h, read-out: IC50
[15] = Candida albicans, ATCC 90028, read-out: IC50
[16] = Aspergillus fumigatus, ATCC 90906, read-out: IC50
[17] = Nakaseomyces glabratus, ATCC 90030, read-out: IC50
[18] = Escherichia coli, ATCC 35218, read-out: IC50
[19] = Pichia kudriavzevii, ATCC 6258, read-out: IC50

| SMILES | IC50 (Plasmodium falciparum [1]) [µM] | IC50 (Staphylococcus aureus [2]) | IC50 (Cryptococcus neoformans) [µM] | IC50 (Candida albicans) | IC50 (Pseudomonas aeruginosa) | IC50 [4] | IC50 (BT-549; bt-549) | IC50 (Escherichia coli) | IC50 (Aspergillus fumigatus) | TC50 (Vero) | IC50 (SK-MEL; sk-mel) | IC50 (Plasmodium falciparum [5]) [µM] | IC50 (KB; kb) | IC50 (SK-OV-3) | selectivity ratio [6] | CC50 [7] [µM] | selectivity ratio [8] | IC50 (Leishmania donovani; Leishmania donovani, 48 h) [µM] | CC50 at 48 h [3] [µM] | IC90 (Leishmania donovani; Leishmania donovani, 48 h) [µM] | other results |
| --- | --- | --- | --- | --- | --- | --- | --- | --- | --- | --- | --- | --- | --- | --- | --- | --- | --- | --- | --- | --- | --- |
| C[C@H]1[C@@H](OC/C=C\CO)O[C@@H]2O[C@@]3(C)CC[C@H]4[C@H](C)CC[C@@H]1[C@@]24OO3 | 0.0062 | Not Active | 0.56 | Not Active | Not Active | Not Active | Not Active | Not Active | Not Active | Not Active | Not Active | 0.0076 | Not Active | Not Active | > 1760 | > 13.4 | > 2160 | 42.3 |  |  | TC50 [3]: Not Active; IC90 (Leishmania donovani): inactive |
| C[C@H]1[C@@H](OCC[C@@H](CO[C@H]2O[C@@H]3O[C@@]4(C)CC[C@H]5[C@H](C)CC[C@@H]([C@H]2C)[C@@]35OO4)O[C@H]2O[C@@H]3O[C@@]4(C)CC[C@H]5[C@H](C)CC[C@@H]([C@H]2C)[C@@]35OO4)O[C@@H]2O[C@@]3(C)CC[C@H]4[C@H](C)CC[C@@H]1[C@@]24OO3 | 0.298 | Not Active | 16.6 | Not Active | Not Active |  |  | Not Active | Not Active |  |  | 0.243 |  | Not Active | 22 | 5.25 | 18 | 5 | 0.07 | 44.2 | IC50 [4, 11]: > 22.1 µM; IC50 (Pichia kudriavzevii): Not Active; IC50 (BT-549; [12]): 0.06 µM; IC50 (Staphylococcus aureus [9]): Not Active; CC50 at 48 h [10]: > 1.1 µM; IC50 (SK-MEL; [13]): 0.24 µM; IC50 (KB; [14]): 0.11 µM; IC50 (Nakaseomyces glabratus): Not Active |
| C[C@H]1[C@@H](OC[C@@H]2O[C@@H]2CO[C@H]2O[C@@H]3O[C@@]4(C)CC[C@H]5[C@H](C)CC[C@@H]([C@H]2C)[C@@]35OO4)O[C@@H]2O[C@@]3(C)CC[C@H]4[C@H](C)CC[C@@H]1[C@@]24OO3 (relative stereo) | 0.0455 | Not Active | 31.4 |  |  | Not Active |  | Not Active |  |  |  | 0.0471 |  | Not Active | > 159 | > 7.47 | > 164 | 3.9 | 0.68 | 47.1 | IC50 (Candida albicans; [15]): > 31.4 µM; IC50 (Pseudomonas aeruginosa; Pseudomonas aeruginosa, ATCC 27853, read-out: IC50): > 31.4 µM; IC50 (Pichia kudriavzevii): Not Active; IC50 (BT-549; [12]): 0.3 µM; IC50 (Staphylococcus aureus [9]): Not Active; IC50 (Aspergillus fumigatus; [16]): > 31.4 µM; CC50 at 48 h [10]: > 1.57 µM; IC50 (SK-MEL; [13]): 0.22 µM; IC50 (KB; [14]): 0.47 µM; IC50 (Nakaseomyces glabratus; [17]): > 31.4 µM |
| C[C@H]1[C@@H](Oc2cccc(N[C@@H]3[C@H](C)O[C@@H]4O[C@@]5(C)CC[C@H]6[C@H](C)CC[C@@H]3[C@@]46OO5)c2)O[C@@H]2O[C@@]3(C)CC[C@H]4[C@H](C)CC[C@@H]1[C@@]24OO3 | 0.0058 | Not Active | 0.16 | Not Active | Not Active | Not Active | Not Active |  | Not Active | Not Active | Not Active | 0.0059 | Not Active | Not Active | > 1250 | > 7.41 | > 1290 | 24.9 |  | 62.3 | TC50 [3]: Not Active; IC50 (Escherichia coli; [18]): 8.57 µM |
| C[C@H]1[C@@H](OCC[C@H](O)CO[C@H]2O[C@@H]3O[C@@]4(C)CC[C@H]5[C@H](C)CC[C@@H]([C@H]2C)[C@@]35OO4)O[C@@H]2O[C@@]3(C)CC[C@H]4[C@H](C)CC[C@@H]1[C@@]24OO3 | 0.0438 |  | 1.6 |  | Not Active |  |  |  |  |  |  | 0.0454 |  | Not Active | > 164 | > 7.45 | > 170 | 2.5 | 0.1 | 9.4 | IC50 (Staphylococcus aureus [2]; Staphylococcus aureus, ATCC 43300, read-out: IC50): > 31.3 µM; IC50 (Candida albicans; [15]): 10.2 µM; IC50 [4, 11]: > 31.3 µM; IC50 (Pichia kudriavzevii; [19]): > 31.3 µM; IC50 (BT-549; [12]): 0.08 µM; IC50 (Staphylococcus aureus [9]; Staphylococcus aureus, ATCC 29213, read-out: IC50): 16.5 µM; IC50 (Escherichia coli; [18]): 13.6 µM; IC50 (Aspergillus fumigatus; [16]): 5.24 µM; CC50 at 48 h [10]: > 1.57 µM; IC50 (SK-MEL; [13]): 0.24 µM; IC50 (KB; [14]): 0.16 µM; IC50 (Nakaseomyces glabratus; [17]): > 31.3 µM |
| C[C@H]1[C@@H](OC[C@@H](O)[C@@H](O)CO[C@H]2O[C@@H]3O[C@@]4(C)CC[C@H]5[C@H](C)CC[C@@H]([C@H]2C)[C@@]35OO4)O[C@@H]2O[C@@]3(C)CC[C@H]4[C@H](C)CC[C@@H]1[C@@]24OO3 (relative stereo) | 0.0067 | Not Active | 1.22 |  | Not Active | Not Active | Not Active |  |  | Not Active | Not Active | 0.0052 | Not Active | Not Active | > 1400 | > 7.26 | > 1080 |  |  | 22.9 | TC50 [3]: Not Active; IC50 (Candida albicans; [15]): 6.11 µM; IC50 (Escherichia coli; [18]): 15.3 µM; IC50 (Aspergillus fumigatus; [16]): 30.5 µM |
| C[C@H]1[C@@H](OCc2cc(O)cc(O)c2)O[C@@H]2O[C@@]3(C)CC[C@H]4[C@H](C)CC[C@@H]1[C@@]24OO3 | 0.0209 | Not Active | 18.6 | Not Active | Not Active |  | Not Active |  | Not Active | Not Active | Not Active | 0.0207 | Not Active | Not Active | > 567 | > 11.7 | > 560 | 5.7 | 2.46 | 24.6 | IC50 [4, 11]: > 49.2 µM; IC50 (Pichia kudriavzevii): Not Active; IC50 (Staphylococcus aureus [9]): Not Active; IC50 (Escherichia coli; [18]): 48.6 µM; IC50 (Nakaseomyces glabratus): Not Active |
| C[C@H]1[C@@H](OCC(=O)CO)O[C@@H]2O[C@@]3(C)CC[C@H]4[C@H](C)CC[C@@H]1[C@@]24OO3 | 0.0079 | Not Active | 6.48 |  | Not Active | Not Active | Not Active | Not Active | Not Active | Not Active | Not Active | 0.007 | Not Active | Not Active | > 1900 | > 13.3 | > 1700 | 25.8 | 20.8 | 112 | IC50 (Candida albicans; [15]): > 56.1 µM; IC50 (Pichia kudriavzevii; [19]): > 56.1 µM; IC50 (Staphylococcus aureus [9]): Not Active; IC50 (Nakaseomyces glabratus): Not Active |
